# Screening results as filed in PubChem.
# This is a sample that favours compounds with a hit; in the whole collection about 3.6% have one here.
# MITF act: activators of MITF-driven TRPM1 promoter reporter, primary screen, cell-based, SK-MEL-5, luciferase, single point; AID 588334, 2011; 0.75% of 300,000 active; SK-MEL-5 TRPM1-promoter luciferase, 24 h; % of positive control, neutral wells = 0; activation, % at 12.5 µM;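 active = mean activation of at least 80% with every replicate also reaching 80%; inconclusive = mean reaches 80% but some replicate falls short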;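 note: 0% = neutral control wells and 100% = parthenolide positive control wells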
# Wnt act: Wnt/beta-catenin pathway activators, primary screen, cell-based, plate reader, single point. activation, % at 9.35 µM. 1.2% of 300,000 active. AID 743398, 2014. Wnt/beta-catenin reporter cell assay, activator; in the data active = activation above about 30%, passing the limit was not always enough; inconclusive = no clear call, values can overlap the other calls;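 note: 0% = neutral control wells and 100% = positive control wells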
# SR-BI DiI-HDL act: activators of SR-BI mediated DiI-HDL uptake, primary screen, ldlA[mSR-BI] CHO cells, DiI fluorescence; 3 h; 100 = double the neutral-control signal; activation, % at 12.5 µM; 0.096% of 320,000 active; AID 504775, 2011;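 active = mean replicate activation of at least 60% and every replicate at or above 60%; inconclusive = mean or all-replicate condition met, but not both; inactive = mean below 60% and not all replicates reaching 60%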;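 note: 0% = median plate neutral-control signal and 100% = twice that signal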
#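 Assay system: CHO ldlA[mSR-BI] cells, LDL receptor-null, SR-BI overexpressing; medium: Ham's F12 with 0.5% BSA, HEPES 25 mM, pH 7.4; also added: DiI-HDL 10 µg/mL; timing: 3 h uptake period with compound, 37 °C; signal: DiI fluorescence, bottom read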
# HSF1 activator: HSF-1 activators, primary screen, NIH3T3-HGL cells, MG132 stress, luminescence, single point. NIH3T3-HGL HSF-1 luciferase reporter, 8 h; 100% = twice DMSO control signal. activation, % at 9 µM. 1.7% of 300,000 active;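 active = mean replicate activation of at least 50% with a set share of replicates each reaching 50%; inconclusive = only one of those two conditions met; inactive = mean below 50% and too few replicates reaching it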;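 note: 0% = median of the neutral control wells and 100% = twice that signal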
# SR-BI HDL uptake: inhibitors of SR-BI mediated HDL lipid uptake, primary screen, ldlA[mSR-BI] cells, fluorescence, single point | Scavenger receptor class B member 1 (Mus musculus), Q61009 | 0.96% of 320,000 active | ldlA[mSR-BI] CHO cells, DiI-HDL uptake fluorescence, 3 h | inhibition, % at 12.5 µM;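 active = mean replicate inhibition of at least 70% and a set share of replicates each scoring 70 or more; inconclusive = meets just one of the two criteria; inactive = fails both criteria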;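 note: 0% = median of neutral control wells and 100% = median of positive control wells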
# Target sequence (Q61009 whole entry, looked up): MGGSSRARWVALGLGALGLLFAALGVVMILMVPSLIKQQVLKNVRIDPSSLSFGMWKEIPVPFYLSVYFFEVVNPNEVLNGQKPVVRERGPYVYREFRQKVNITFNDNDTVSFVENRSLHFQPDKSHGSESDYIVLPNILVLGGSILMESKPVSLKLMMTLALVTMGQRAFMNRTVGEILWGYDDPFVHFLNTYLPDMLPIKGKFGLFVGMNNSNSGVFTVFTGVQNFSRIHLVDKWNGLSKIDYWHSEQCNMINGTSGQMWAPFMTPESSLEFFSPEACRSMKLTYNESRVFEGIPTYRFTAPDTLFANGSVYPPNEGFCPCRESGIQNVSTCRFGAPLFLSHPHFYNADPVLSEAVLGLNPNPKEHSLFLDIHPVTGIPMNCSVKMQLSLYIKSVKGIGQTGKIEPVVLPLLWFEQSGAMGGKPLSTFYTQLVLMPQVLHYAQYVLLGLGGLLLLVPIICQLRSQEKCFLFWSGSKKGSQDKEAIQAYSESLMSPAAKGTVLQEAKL
# * = called active by the depositor; i = inactive; ? = inconclusive; · = not tested or not shown.
SMILES,MITF act,Wnt act,SR-BI DiI-HDL act,HSF1 activator,SR-BI HDL uptake
COc1ccc(NC(=O)Nc2ccc(Br)cn2)cc1,87*,27,-14,48,14
CCOc1ccc(CNC(=O)CCCc2cn(C)c3ccccc23)cc1,10,3,-85,14,85*
O=C(NC1CCCC1)c1cc(-c2cccc(Cl)c2)on1,127*,25,0,10,0
Cc1csc(N/N=C/c2ccc([N+](=O)[O-])cc2)n1,·,12,·,-11,·
Cn1c(SCC(=O)NCc2ccco2)nnc1-c1cccs1,·,16,-1,55*,1
COc1ccccc1CNS(=O)(=O)c1c(C)cc(C)cc1C,·,-1,·,·,·
O=C(O)c1ccc(-n2ncc3c2/C(=C\c2cccc([N+](=O)[O-])c2)CC3)cc1,113*,2,1,·,-1
COc1ccc(C(=O)N2CCN(CC(=O)N3CCOCC3)CC2)cc1,6,-1,-3,6,3
Cc1ccc2c(Cl)c(C(=O)NCC3CCCO3)sc2c1 (configuration not stated),32,·,-24,54*,24
CCN1/C(=C/c2cc[n+](CCCS(=O)(=O)[O-])c3ccccc23)Sc2ccccc21,-7,0,11,-16,-11
CCCCCCCCN1C(=O)[C@@H](CC(=O)N2CCCC2)C[C@@]2(C(=O)OC)C1=C[C@H](C(C)(C)C)O[C@@H]2C,·,5,·,·,·
COc1ccc(C2=NN(C(=O)c3cccs3)C(c3ccccc3O)C2)cc1 (configuration not stated),16,1,-27,29,27
COc1ccccc1C1=NOC(COC(=O)c2ccc(Br)cc2)C1 (configuration not stated),0,-12,4,0,-4
O=C(COc1ccccc1F)NNC(=O)c1ccc2c(=O)n3c(nc2c1)CCC3,-12,0,17,2,-17
CCc1nnc(NS(=O)(=O)c2ccc(NC(=O)c3ccc(Cl)cc3)cc2)s1,1,3,·,-15,·
Clc1cnc2nc(SC/C=C/c3ccccc3)[nH]c2c1,·,-1,·,13,·
COc1ccc(C(CC(=O)c2ccc(O)cc2)S(=O)(=O)c2ccc(C)cc2)cc1 (configuration not stated),86*,20,28,50,-28
O=c1c2ccccc2oc2cc(C#Cc3ccccn3)ccc12,25,34*,41,63*,-41
Cc1csc(SCc2nnc(-c3ccccc3Br)o2)n1,67,·,2,33,-2
COc1ccc(-c2nc3c4ccccc4ccn3c2Cc2ccccc2C(F)(F)F)cc1OC,·,-3,·,·,·
CSc1ncccc1C(=O)OCC(=O)N(C)Cc1ccc(C)cc1,·,-1,·,·,·
COc1ccc(/C(N)=N/OC(=O)CSc2ccc(C)cc2)cc1OC,4,·,19,57*,-19
Cc1ccc(-c2cc(C(F)(F)F)c(C#N)c(SCC(=O)O)n2)cc1,-20,-1,-12,58*,12
CCOC(=O)N1CCN(C(=O)CN2C(=O)COc3ccc(S(=O)(=O)N4CCOCC4)cc32)CC1,11,0,17,58*,-17
CCOC(=O)c1csc(N)c1-c1ccc([N+](=O)[O-])cc1,·,2,69*,6,-69
SMILES,MITF act,Wnt act,SR-BI DiI-HDL act,HSF1 activator,SR-BI HDL uptake
C=CCOC(=O)c1[nH]c2c(c1C)C(=O)CC(c1ccco1)C2 (configuration not stated),·,·,·,-35,·
CCC1(c2ccc(F)cc2)NC(=O)N(CC(=O)NC2CC2)C1=O (configuration not stated),0,31*,-2,-4,2
CCC(CC)c1nnc(NC(=O)c2ccc3ccccc3n2)s1,11,·,·,53*,·
Cc1ccc(O)c(N=CC2=C(O)c3ccccc3C2=O)c1,37,117*,-118,10,118*
CN(C)c1ccc(/C=C/c2c([N+](=O)[O-])c(=O)n(C)c(=O)n2C)cc1,-8,2,-13,16,13
Cc1ccc(-c2nc(-c3nccc4ccccc34)oc2-c2ccccc2)cc1,45,20,-28,54*,28
CCn1cc(C(=O)NCc2ccc(C)o2)c2cc(OC)c(OC)cc2c1=O,1,·,·,22,·
N#C/C(=N\Nc1ccccc1F)C(=N)N1CCCCC1,85*,28,14,20,-14
O=C(NCc1cccc(Cl)c1)c1ccc(S(=O)(=O)N2CCCCC2)cc1,·,-1,·,·,·
COC(=O)C1=C(C)N(Cc2cccc(C(F)(F)F)c2)C(=NCc2ccc(OC)cc2)NC1c1ccccc1 (configuration not stated),·,-24,·,·,·
Cc1ccc(N=C2SC(C(=O)NCCc3ccccc3)CC(=O)N2C)cc1C (configuration not stated),-6,0,-8,70*,8
CC(NC(=O)C=Cc1ccco1)C(=O)NC(Cc1ccccc1)C(N)=O (configuration not stated),·,1,·,·,·
COCc1cc(N2CCN(C(=O)OC(C)(C)C)C[C@H]2C)ccc1N1CCN(Cc2ccccc2)[C@H](C)C1,·,-19,·,·,·
Cc1cc2oc(=O)cc(Cn3ncc(Cl)c(Cl)c3=O)c2cc1Cl,-82,·,-36,81*,36
Cc1ccc(CNc2ncnc3ccc(-c4ccc(CO)o4)cc23)o1,·,-4,·,·,·
CCC1(CC)CNC(=O)NC1,-3,-8,25,·,-25
COc1ccc(NC(=O)Nc2ccc3c(c2)CC(=O)N([C@H](C)CO)C[C@@H](C)[C@H](CN(C)C(=O)Nc2ccccc2)O3)cc1,3,-1,-70,·,70*
CCOC(=O)CCC(NC(=O)c1ccc(Nc2nc3ccccc3nc2C(=O)OCC)cc1)C(=O)OCC (configuration not stated),·,-6,-7,·,7
Cc1cccc(NC(=S)N=Nc2c(O)[nH]c3ccccc23)c1,-1,-12,3,90*,-3
Cc1ccc(CN2C(=O)C(C)Oc3ccc(C)cc32)cc1 (configuration not stated),·,0,·,·,·
COc1cc(SC)ccc1C(=O)Nc1cccc(C)n1,101*,19,-43,34,43
CN(C)S(=O)(=O)c1ccc(C(=O)NCCOc2ccc(F)cc2)cc1,65,21,18,46,-18
COc1cccc(NC(=O)CN2C(=O)COc3ccc(S(=O)(=O)N4CCC(C)CC4)cc32)c1,1,1,1,86*,-1
O=c1c2c(nc3cc(-c4cccc(F)c4)[nH]n13)CCC2,4,9,9,52*,-9
Cc1cc(C)c2sc(NNC(=O)c3ccc(S(=O)(=O)N4CCc5ccccc5C4)cc3)nc2c1,-72,-6,-146,-21,146*
COc1ccc(CCNC(=O)/C=C\c2ccccc2)cc1OC,8,9,-17,4,17
O=C(N/N=C/c1cccn1-c1ccc(O)cc1)c1cccc2ccccc12,9,0,-77,-15,77*
